Source: ChEMBL document CHEMBL4007447, “Synthesis, biological evaluation and molecular docking study of N-(2-methoxyphenyl)-6-((4-nitrophenyl)sulfonyl)benzamide derivatives as potent HIV-1 Vif antagonists” (Eur J Med Chem, 2017)
Converted amounts (≈) assume the structure as drawn. The source made the active and inactive calls. The rule behind the calls is not given here.

Columns and labels:
[1] = Cytotoxicity against human H9 cells assessed as reduction in cell viability after 7 days by MTT assay; type: cell-based
In short: (§1)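 MTT viability assay. H9 at 4×10^4 cells/well or PHA-stimulated PBMCs at 5×10^5 cells/well were incubated with serially diluted compound at 37 °C, 5% CO2 for seven days before MTT read-out. CC50 was calculated; mean ± standard deviation of three separate experiments.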

[2] = tested on: Human immunodeficiency virus 1; assay: Antiviral activity against HIV1 subtype B NL4-3 infected in human H9 cells assessed as reduction in p24 level after 7 days by ELISA; type: functional, cell-based; conditions: Human immunodeficiency virus 1, subtype B NL4-3, H9, 168 h
In short: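 H9 cells infected with NL4-3 at MOI 0.03 for 2 h, washed three times, then seeded at 4×10^4 cells/well with serially diluted compound. Incubated 7 days; supernatant p24 measured by in-house ELISA and EC50 calculated. Three separate experiments, mean ± standard deviation.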

[3] = Therapeutic index, ratio of CC50 for human H9 cells to EC50 for HIV1 subtype B NL4-3 infected in human H9 cells
In short: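 Ratio of CC50 to EC50, both measured in H9 cells: MTT cytotoxicity over seven days, and p24 ELISA after 7 days of NL4-3 infection at MOI 0.03.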

[4] = Aqueous solubility in water after 24 to 72 hrs by HPLC based shake flask method; type: physicochemical
In short: (§2)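 Equilibrium shake-flask solubility: excess compound placed in water, methanol, ethanol, acetonitrile, ethyl acetate or acetone and shaken 24-72 h at 25 °C. Filtered through 0.22 μm membrane, diluted, and quantified by HPLC on a C18 column with methanol/water 70/30 mobile phase and UV 251 nm. n=3, mean ± SD.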

[5] = Stability of the compound in pH 4 buffer solution at 100 uM after 180 hrs by HPLC analysis; type: physicochemical; conditions: read-out: Stability
[6] = Stability of the compound in pH 7 buffer solution at 100 uM up to 168 hrs by HPLC analysis; type: physicochemical; conditions: pH 7, 168 h
In short: (§3)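 Compound added to pH 4, 7 or 9 buffers at 100 μM final and shaken at 100 rpm, 37 °C. Sampled at 0–168 h (pH 4 and 7) or 0–15 h (pH 9) and analysed by HPLC on C18 with acetonitrile/water containing 0.1% triethylamine (70/30) and UV 248 nm.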

[7] = Drug degradation in pH 9 buffer solution at 100 uM after 15 hrs by HPLC analysis; in short: as §3
Liver = assay: Prodrug activation in human liver microsomes assessed as 2-Amino-N-(2-methoxyphenyl)-6-((4-nitrophenyl)sulfonyl)benzamide formation at 1.5 mg/ml after 20 mins in presence of NADPH by HPLC analysis; type: microsome
In short: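 Prodrug (1.5 mg/mL stock, 1.5 μL) incubated with human liver microsomes in 0.1 M phosphate buffer pH 7.4 with NADPH-generating system at 37 °C for 0, 5, 10, 15, 20 and 40 min. Stopped with methanol, centrifuged, supernatant dried under nitrogen, redissolved in mobile phase, analysed by HPLC and HPLC-MS.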

[8] = tested on: Human immunodeficiency virus 1; assay: Inhibition of HIV1 Vif expressed in TREX-hVif-15 cells co-expressing EYFP-N1-tagged human A3G assessed as reduction in Vif-mediated A3G degradation at 5 to 20 ug/ml after 48 hrs by flow cytometry; type: cell-based
In short: (§4)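 TREX-hvif-15 cells, in which Vif is under Tet-On control, were plated at 2×10^5 cells/well and grown overnight. At about 80% confluence they were transfected with EYFP-N1-hA3G. After 6 h the cells were washed, and compounds at varied concentrations were added together with doxycycline to induce Vif. Cells were trypsin-harvested 48 h post-transfection, and EYFP-positive cells were measured by flow cytometry. The no-Vif condition was set to 100%.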

Plasma = assay: Protein binding in Sprague-Dawley rat plasma up to 30 ug/ml after 2 hrs by HPLC analysis; type: ADME, cell-free
In short: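 Heparinized arterial plasma from male and female Sprague-Dawley rats incubated with compound at final 30, 20 or 5 μg/mL, 37 °C for 2 h. Free drug separated by 30 kD ultrafiltration (2000 g, 4 °C, 15 min) and measured by HPLC with UV 251 nm; binding = (Dt − Df)/Dt × 100%.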

[9] = tested on: Human immunodeficiency virus 1; assay: Inhibition of HIV1 Vif expressed in TREX-hVif-15 cells co-expressing EYFP-N1-tagged human A3G assessed as reduction in Vif-mediated A3G degradation after 48 hrs by flow cytometry; type: cell-based; in short: as §4
[10] = tested on: Human immunodeficiency virus 1; assay: Inhibition of HIV1 Vif expressed in TREX-hVif-15 cells co-expressing HA-tagged A3G assessed as reduction in Vif-mediated A3G degradation by measuring increase in A3G expression after 48 hrs by Western blot method; type: cell-based
In short: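 TREX-hvif-15 cells were plated at 2×10^5 cells/well and transfected at about 80% confluence with pcDNA3.1-APOBEC3G-HA. At 6 h they were washed and given fresh DMEM/10% FBS, graded compound concentrations, and 0.1 µg/mL doxycycline to induce Vif. Total protein was extracted 48 h post-transfection, and HA tag, Vif and β-actin were read by western blot.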

[11] = Cytotoxicity against human PBMC assessed as reduction in cell viability after 7 days by MTT assay; type: cell-based; in short: as §1
[12] = tested on: Human immunodeficiency virus 1; assay: Antiviral activity against HIV1 subtype B/C isolate KM018 infected in human PBMC assessed as reduction in p24 level after 7 days by ELISA; type: functional; conditions: Human immunodeficiency virus 1, subtype B/C isolate KM018, 168 h
[13] = tested on: Human immunodeficiency virus 1; assay: Antiviral activity against HIV1 subtype B isolate SF162 infected in human PBMC assessed as reduction in p24 level after 7 days by ELISA; type: functional; conditions: Human immunodeficiency virus 1, subtype B isolate SF162, 168 h
[14] = tested on: Human immunodeficiency virus 1; assay: Antiviral activity against HIV1 subtype CRF01-AE isolate TC-1 infected in human PBMC assessed as assessed as reduction in p24 level after 7 days by ELISA; type: functional; conditions: Human immunodeficiency virus 1, subtype CRF01-AE isolate TC-1, 168 h
[15] = tested on: Human immunodeficiency virus 1; assay: Antiviral activity against HIV1 subtype CRF01-AE isolate WAN infected in human PBMC assessed as assessed as reduction in p24 level after 7 days by ELISA; type: functional; conditions: Human immunodeficiency virus 1, subtype CRF01-AE isolate WAN, 168 h
[16] = Solubility in methanol after 24 to 72 hrs by HPLC based shake flask method; type: physicochemical; in short: as §2
[17] = Solubility in ethanol after 24 to 72 hrs by HPLC based shake flask method; type: physicochemical; in short: as §2
[18] = Solubility in acetonitrile after 24 to 72 hrs by HPLC based shake flask method; type: physicochemical; in short: as §2
[19] = Solubility in ethylacetate after 24 to 72 hrs by HPLC based shake flask method; type: physicochemical; in short: as §2
[20] = Solubility in acetone after 24 to 72 hrs by HPLC based shake flask method; type: physicochemical; in short: as §2
[21] = tested on: Human immunodeficiency virus 1; assay: Inhibition of HIV1 NL4-3 Vif expressed in 293T cells co-expressing HA-tagged A3G assessed as reduction in Vif-mediated A3G degradation by measuring increase in A3G expression after 48 hrs by Western blot method; type: cell-based
In short: (§5)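 293T cells were plated at 2×10^5 cells/well, grown overnight, and co-transfected at about 80% confluence with pcDNA3.1-APOBEC3G-HA and pNL4-3 (Lipofectamine 2000). Medium was replaced at 6 h with DMEM/10% FBS, then compounds were added at a range of concentrations for 48 h. HA tag, Vif, p24 and β-actin (internal control) in total lysates were read by western blot.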

[22] = tested on: Human immunodeficiency virus 1; assay: Antiviral activity against HIV1 NL4-3 infected in 293T cells expressing HA-tagged A3G assessed as reduction in Vif expression after 48 hrs by Western blot method; type: functional, cell-based; in short: as §5
[23] = 1-octanol/water partition co-efficient, log P of the compound after 2 hrs by shake-flask method; type: physicochemical
In short: (§6)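 Octanol and water mutually pre-saturated 24 h at 37 °C; excess compound dissolved in octanol phase by sonication, centrifuged, supernatant mixed 1:1 (v/v) with aqueous phase. Shaken at 120 rpm, 37 °C for 2, 4 or 7 h; phases separated by centrifugation and quantified by HPLC, in triplicate. Log P = lg(Co/Cw).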

[24] = 1-octanol/water partition co-efficient, log P of the compound after 4 hrs by shake-flask method; type: physicochemical; in short: as §6
[25] = 1-octanol/water partition co-efficient, log P of the compound after 7 hrs by shake-flask method; type: physicochemical; in short: as §6
[26] = N-octanol/water partition co-efficient, log P of the compound in octanol to water phase ratio of 1:1 up to 7 hrs by shake-flask method; type: physicochemical
[27] = N-octanol/water partition co-efficient, log P of the compound in octanol to water phase ratio of 1:4 up to 7 hrs by shake-flask method; type: physicochemical
[28] = N-octanol/water partition co-efficient, log P of the compound in octanol to water phase ratio of 1:9 up to 7 hrs by shake-flask method; type: physicochemical
[29] = tested on: Human immunodeficiency virus 1; assay: Antiviral activity against HIV1 isolate TC-1 infected in human PBMC assessed as inhibition of p24 expression up to 20 uM after 7 days by Western blot method
[30] = tested on: Human immunodeficiency virus 1; assay: Antiviral activity against HIV1 isolate TC-1 infected in human PBMC expressing HA-tagged A3G assessed as downregulation of Vif expression after 7 days by Western blot method
[31] = tested on: Human immunodeficiency virus 1; assay: Inhibition of HIV1 isolate TC-1 Vif infected in […]-stimulated human PBMC expressing HA-tagged A3G assessed as reduction in Vif-mediated A3G degradation up to 20 uM after 7 days by Western blot method

SMILES: COc1ccccc1NC(=O)c1c(NC(=O)C(N)Cc2ccccc2)cccc1S(=O)(=O)c1ccc([N+](=O)[O-])cc1 (stereo not drawn)
- CC50 at 168 h [1]: 216 µM
- EC50 [2]: 1.46 µM
- Ratio CC50/EC50 [3]: 148
- solubility thermodynamic [4]: 120 µg/mL (≈ 209 µM)

SMILES: COc1ccccc1NC(=O)c1c(NC(=O)CN)cccc1S(=O)(=O)c1ccc([N+](=O)[O-])cc1
- remaining at 180 h, 100 µM [5]: 50%
- CC50 at 168 h [1]: 196 µM
- EC50 [2]: 0.248 µM
- Ratio CC50/EC50 [3]: 790
- solubility thermodynamic [4]: 1730 µg/mL (≈ 3570 µM)
- Stability [6]: Stable
- Drug degradation [7]: > 90%
- Drug metabolism (Liver): Metabolite_Detected

SMILES: COc1ccccc1NC(=O)c1ccccc1Sc1ccc([N+](=O)[O-])cc1
- EC50 [2]: 263 µM
- inhibition [8]: Active

SMILES: COc1ccccc1NC(=O)c1c(N)cccc1S(=O)(=O)c1ccc([N+](=O)[O-])cc1
- PPB (Plasma): Active
- CC50 at 168 h [1]: ≥ 462 µM
- EC50 [2]: 1.4 to 1.54 µM
- Ratio CC50/EC50 [3]: 300
- inhibition [9]: Dose-dependent effect
- inhibition [10]: Dose-dependent effect
- CC50 at 168 h [11]: > 468 µM
- EC50 [12]: 17.8 µM
- EC50 [13]: 17.8 µM
- EC50 [14]: 522 nM
- EC50 [15]: 2950 nM
- solubility thermodynamic [4]: 0.66 µg/mL (≈ 1.54 µM)
- solubility thermodynamic [16]: 814 µg/mL (≈ 1900 µM)
- solubility thermodynamic [17]: 284 µg/mL (≈ 664 µM)
- solubility thermodynamic [18]: 9090 µg/mL (≈ 21300 µM)
- solubility thermodynamic [19]: 4380 µg/mL (≈ 10200 µM)
- solubility thermodynamic [20]: 22.4 mg/mL (≈ 52400 µM)
- inhibition [21]: Dose-dependent effect
- Activity [22]: Dose-dependent effect
- logP at 2 h [23]: 2.41
- logP at 4 h [24]: 2.4
- logP at 7 h [25]: 2.4
- logP at 7 h [26]: 2.4
- logP at 7 h [27]: 2.53
- logP at 7 h [28]: 2.55
- inhibition [29]: Active
- Activity [30]: Active
- inhibition [31]: Active

SMILES: CNc1ccc(Sc2ccc([N+](=O)[O-])cc2)c(C(=O)Nc2ccccc2OC)c1
- CC50 at 168 h [1]: 302 µM
- EC50 [2]: 240 µM
- Ratio CC50/EC50 [3]: 1.26

SMILES: COc1ccccc1NC(=O)c1cc(Cl)ccc1Sc1ccc([N+](=O)[O-])cc1
- CC50 at 168 h [1]: 483 µM
- EC50 [2]: 18.3 µM
- Ratio CC50/EC50 [3]: 26.4

SMILES: COc1ccccc1NC(=O)c1sccc1Sc1ccc([N+](=O)[O-])cc1
- CC50 at 168 h [1]: 472 µM
- EC50 [2]: 62.2 µM
- Ratio CC50/EC50 [3]: 7.59

SMILES: COc1ccccc1NC(=O)c1cc(NC(C)=O)ccc1Sc1ccc([N+](=O)[O-])cc1
- CC50 at 168 h [1]: 171 µM
- EC50 [2]: 457 µM
- Ratio CC50/EC50 [3]: 0.374

SMILES: COc1ccccc1NC(=O)c1c(N)cccc1[S+]([O-])c1ccc([N+](=O)[O-])cc1 (stereo not drawn)
- CC50 at 168 h [1]: 335 µM
- EC50 [2]: 10.5 µM
- Ratio CC50/EC50 [3]: 31.9

SMILES: COc1ccccc1NC(=O)c1c(Sc2ccc([N+](=O)[O-])cc2)cccc1N1CCNCC1
- CC50 at 168 h [1]: 30.6 µM
- EC50 [2]: 8.24 µM
- Ratio CC50/EC50 [3]: 3.71

SMILES: COc1ccccc1NC(=O)c1c(NS(=O)(=O)c2ccc(C)cc2)cccc1Sc1ccc([N+](=O)[O-])cc1
- CC50 at 168 h [1]: 364 µM
- EC50 [2]: 30.6 µM
- Ratio CC50/EC50 [3]: 11.9
